Source: PubChem BioAssay (several laboratories)
IDE act – activators of human insulin-degrading enzyme in cells; P14735; HEK cells, FAbeta-B cleavage, fluorescence polarization; 0% vehicle, 100% cell-free pure enzyme wells; activation, % at 5.96 µM; 340,000 compounds, 0.073% hits;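 active means activation above the mean of all tested compounds plus 3 SD, set per screening campaign, cut at about 17% in these data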
Target sequence (P14735 whole entry, looked up): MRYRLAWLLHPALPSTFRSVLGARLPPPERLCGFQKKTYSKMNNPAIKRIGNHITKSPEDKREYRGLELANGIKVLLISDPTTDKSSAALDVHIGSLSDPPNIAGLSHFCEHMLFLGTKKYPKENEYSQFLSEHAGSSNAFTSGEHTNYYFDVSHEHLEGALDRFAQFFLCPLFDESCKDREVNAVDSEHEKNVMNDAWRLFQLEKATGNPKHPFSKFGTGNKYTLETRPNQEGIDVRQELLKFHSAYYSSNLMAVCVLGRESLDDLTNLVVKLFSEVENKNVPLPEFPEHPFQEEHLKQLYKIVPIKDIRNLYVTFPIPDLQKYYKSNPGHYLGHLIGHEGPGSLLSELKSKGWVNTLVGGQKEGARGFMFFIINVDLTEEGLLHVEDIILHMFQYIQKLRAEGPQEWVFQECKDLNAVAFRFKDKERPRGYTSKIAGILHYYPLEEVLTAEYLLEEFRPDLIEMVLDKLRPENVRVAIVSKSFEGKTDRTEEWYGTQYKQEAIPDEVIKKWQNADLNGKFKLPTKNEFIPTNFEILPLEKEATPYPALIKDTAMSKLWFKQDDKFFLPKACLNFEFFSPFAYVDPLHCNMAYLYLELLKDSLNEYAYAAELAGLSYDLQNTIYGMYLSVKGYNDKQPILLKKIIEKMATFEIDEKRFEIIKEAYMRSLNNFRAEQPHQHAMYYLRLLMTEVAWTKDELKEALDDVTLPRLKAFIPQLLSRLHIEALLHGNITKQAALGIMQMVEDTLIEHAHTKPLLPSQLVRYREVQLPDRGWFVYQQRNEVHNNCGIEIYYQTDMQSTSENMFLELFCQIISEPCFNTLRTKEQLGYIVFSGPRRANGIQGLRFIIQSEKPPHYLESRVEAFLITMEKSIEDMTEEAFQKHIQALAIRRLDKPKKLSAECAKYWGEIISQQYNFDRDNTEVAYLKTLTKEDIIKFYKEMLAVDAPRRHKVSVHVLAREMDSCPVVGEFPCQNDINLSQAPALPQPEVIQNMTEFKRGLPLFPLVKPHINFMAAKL
TPT1 inh – blocks Candida albicans tRNA 2'-phosphotransferase. 300,000 compounds, 0.81% hits. recombinant caTPT1, FP RNA substrate dephosphorylation. inhibition, % at 5 µM;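 active means inhibition above the mean of all tested compounds plus 3 SD, set per screening campaign, cut at about 24% in these data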;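 further: plate controls were DMSO alone for no effect and ferristatin control at 100 nM for full effect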
Tb MetRS inh – Trypanosoma brucei MetRS inhibition; inhibition, % at 11.9 µM; AID 624268; purified T. brucei MetRS, ATP depletion, Kinase-Glo luminescence; 360,000 compounds, 0.4% hits;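 active means inhibition above a per-plate cutoff of the control wells' mean inhibition plus 3 SD, cut at about 5.5% in these data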;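 further: 0% = DMSO wells median and 100% = median of wells with control inhibitor compound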
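Assay system: T. brucei methionyl-tRNA synthetase, purified | Medium: HEPES buffer with MgCl2, KCl, DTT, spermine, BSA, pyrophosphatase | Compound: 11.9 µM single point | Incubation: 15 min enzyme-compound preincubation, 2 h reaction, 10 min detection, 25 °C | Measured by: Kinase-Glo luciferase luminescence reporting remaining unconsumed ATP | Measure: % inhibition normalized to control-well medians | Replication: Singlicate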
IDE inh – cellular human IDE inhibition; HEK cells, FAbetaB cleavage, fluorescence polarization; inhibition, % at 5.59 µM; 320,000 compounds, 0.41% hits; AID 434962;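 active means percent inhibition above the average of all tested compounds plus 3 SD, set per screening campaign, cut at about 16% in these data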;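 further: IDE supplied by intact live HEK cells; FP after avidin binding of uncleaved biotin substrate so inhibition keeps polarization high; 0% = DMSO wells and 100% = 60 µM reference IDE inhibitor Ii1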
HNF4A DNA FP – change in binding of human HNF4 alpha to DNA; P41235; HNF4a-FITC DNA binding, fluorescence polarization, 1 h; activity change, % at 10 µM; 360,000 compounds, 0.3% hits; AID 1224865; in the data active means activity change above about 30%, passing the limit was not always enough
CSN deneddyl inh – blocks human CSN-mediated cullin deneddylation. Q92905. Purified CSN, SCF-Nedd8-OG deneddylation, fluorescence polarization. inhibition, % at 12.5 µM. 360,000 compounds, 0.38% hits. AID 651999;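 active means pattern-corrected inhibition above about 35%, with an unprinted fluorescence ratio check between 0.5 and 1.5, limit read from the data, passing the limit was not always enough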;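 further: 0% = enzyme with substrate and 100% = substrate without enzyme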
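Assay system: HEK293T-derived human Csn5 enzyme; quantity: 0.24 nM enzyme; medium: Tris/NaCl/DTT buffer, pH 7.5; also added: substrate SCFSkp2-Nedd8OG, 10 nM; doses: 12.5 µM compound; schedule: 90 min reaction at room temperature; signal: FP; read-out: % inhibition of substrate cleavage by Csn5; benchmarks: substrate-only high control, full reaction low control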
Active calls of the source: *; · = no result shown. Hits are enriched below; roughly 1.7% of the tested compounds scored in any of these assays.

SMILES | IDE act | TPT1 inh | Tb MetRS inh | IDE inh | HNF4A DNA FP | CSN deneddyl inh
Cc1ccc(S(=O)(=O)Nc2cccc(C(=O)NCCCN3CCCC3=O)c2)cc1F | -2 | 2 | 0 | -2 | -1 | 1
CCOC(=O)c1cc2c(=Cc3ccc(N(C)C)cc3)c3ccccc3n2[n+]1C | -5 | · | 0 | · | 57* | 19
CCN(C(=O)CSc1nnc(C)n1-c1ccccc1)C1CCS(=O)(=O)C1 (stereo not given) | 3 | 3 | -1 | 1 | 4 | 4
CCS(=O)(=O)Nc1ccc(-c2nnc(SCC(=O)c3ccc(NC(C)=O)c(OC)c3)o2)cc1 | 4 | -5 | -2 | -1 | 2 | 46*
C=CCN1C(=O)c2cccc3c(Br)ccc(c23)C1=O | 2 | 1 | 0 | 2 | 1 | 2
CCN1CC2=C(OC(N)=C(C#N)C2c2ccccc2)/C(=C\c2ccccc2)C1 (stereo not given) | 0 | -4 | -1 | 3 | -1 | -1
S=C(NCCc1ccccn1)Nc1cccc(Cl)c1 | 6 | -2 | 0 | 5 | 1 | -14
COc1ccc(NC(=S)N(CCN(C)C)C(C)c2ccncc2)cc1Cl (stereo not given) | 4 | 0 | 0 | 11 | 44* | 3
Cc1c(OC(C)C(=O)NCc2ccccn2)ccc2c3c(c(=O)oc12)CCC3 (stereo not given) | 5 | -2 | 0 | 2 | -2 | 2
Cc1cc2nc(-c3nnnn3Cc3ccccc3)c(=O)[nH]c2cc1C | · | · | 0 | · | 3 | -4
CCC(C)OC(=O)C1=C(C)NC2=C(C(=O)C(C(=O)OC)C(C)C2)C1c1ccc(N(C)C)cc1 (stereo not given) | 17* | 0 | -1 | 0 | 2 | -1
Cc1nnc(SCc2nc3scc(-c4ccccc4)c3c(=O)[nH]2)s1 | 1 | 14 | 0 | 1 | 17 | 13
COc1ccc(NS(=O)(=O)c2cc([N+](=O)[O-])ccc2N/N=C/c2c(C)[nH]c3ccccc23)cc1 | -4 | · | 0 | · | 77* | 18
CN(/N=C/c1c[nH]c2ccccc12)c1cnn(-c2ccc(F)c(Cl)c2)c(=O)c1Cl | 6 | -1 | 0 | 5 | 64* | 48*
CN(C)CCNc1ccc(CO)c2sc3ccc(O)cc3c(=O)c12 | 4 | · | -1 | · | 36* | 5
CCCOc1ncnc2c1[nH]c1ccc(OC)cc12 | -20 | -5 | 1 | 15 | 6 | 5
Oc1ccc2c(c1)OCC1(O)Cc3cc(O)c(O)cc3C21 (stereo not given) | 34* | · | 1 | · | -8 | 1
Cc1ccc(/C=N/c2sc3c(c2C#N)CCC3)s1 | -6 | -2 | -1 | 4 | 0 | 0
O=C(Nc1nncs1)c1cc(S(=O)(=O)N2CCCCC2)ccc1Cl | -2 | 0 | 0 | 0 | 3 | 8
O=c1cc(-c2ccccc2Cl)oc2c(NS(=O)(=O)c3cc(Cl)cc(Cl)c3O)ccc(O)c12 | 5 | 2 | 0 | -7 | -22 | 47*
CSc1nc2ccc3nc(NC(=O)c4ccc(Cl)s4)sc3c2s1 | 3 | -2 | 0 | 0 | -1 | -4
Cc1[nH]c2ccccc2c1C(=O)CSc1nc2cc(S(=O)(=O)N3CCCCC3)ccc2o1 | 3 | 6 | -1 | -2 | 4 | 100*
O=C(Nc1ccc2c(c1)CCC2)C1CCCN(c2ncccn2)C1 (stereo not given) | 0 | -2 | -1 | 4 | 0 | -5
Cc1cc(C)c2nc3sc(=Cc4ccc(-c5ccccc5C(=O)O)o4)c(=O)n3c2c1 | · | · | 0 | · | 72 | 142*
Cc1nc(SCC(=O)Nc2ccccn2)n[nH]1 | 2 | -3 | 0 | 2 | 3 | 3
C=CCN1C(=O)C2(NC(=O)c3ccccc3N2)c2ccccc21 (stereo not given) | 0 | -7 | 0 | -5 | 81* | 4
Cc1cn2c(N)c(C=C3C=C(Cl)C(=O)C(Cl)=C3)c(=O)nc2s1 | -32 | · | 0 | · | 108* | 62
S=c1[nH]nc(C2CCCCC2)n1/N=C/c1ccc(Br)s1 | -14 | -1 | 0 | 2 | 35* | 5
O=C1c2cccc3c(O)ccc(c23)C(=O)N1c1ccc(Cl)cc1 | 52* | -14 | 0 | -32 | -100 | -76
C#CCOCCOCCOCCNc1nc(N2CCN(C(=O)CCCCCCCCCCNC(=O)[C@H](CCCCN)n3cc(CCO)nn3)CC2)nc(N2CCN(C(=O)CCCCCCCCCCNC(=O)[C@H](CCCCN)n3cc(CCO)nn3)CC2)n1 | 10 | 0 | 0 | 6 | 131 | 104*
